Assay results from ChEMBL document CHEMBL4513216, “Probing the Open Global Health Chemical Diversity Library for Multistage-Active Starting Points for Next-Generation Antimalarials” (ACS Infect Dis, 2020).

Experiment: Toxicity liver stage against HepG2, at 10uM
Format: cell-based
Design: test concentration 10 uM, cell line HepG2-A16-CD81EGFP
Conditions: human, HepG2-A16-CD81EGFP cells; read-out: INHIBITION
In short: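 Uninfected HepG2-A16-CD81EGFP cells, 3 × 10^3 per well, 1536-well, plated on prespotted compound at 10 μM final, parasite-free screening media added to match infected plates; puromycin 10 μM positive, DMSO 0.5% negative; run in parallel with 48 h PbLuc assay at 37 °C, 5% CO2; viability by CellTiter-Glo luminescence, normalized to controls.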

SMILES | cytotoxicity at 10 µM [%]
O=c1[nH]cc(N2CCCCCC2)c(=O)[nH]1 | 3.46
O=C1COC[C@H]([C@H](O)c2ccc(NC(=O)c3cccnc3)cc2)N1 | 0.317
CN(C)C(=O)CN1CCC2(CCN(S(C)(=O)=O)CC2)C1=O | 2.2
CC(=O)N1CCOCC2(C1)CN(S(C)(=O)=O)CCO2 (stereo not given) | 2.84
CCS(=O)(=O)N1C[C@@H](c2nnc(C)o2)C[C@H]2OCC[C@H]21 | 1.36
Cn1c2c(c(=O)n1C)CN(S(=O)(=O)c1cccs1)CCC2 | 8.98
NC(=O)CN1CCC(c2noc3cc(F)ccc23)CC1 | 5.47
CC(=O)N1CCN(c2cc(C3CN(C)CCO3)nc(C)n2)CC1 (stereo not given) | 1.05
CNS(=O)(=O)CC(=O)N1CCC(c2cc3ccccc3[nH]2)CC1 | 3.12
Cn1cc(C2CCCN2C(=O)CCCc2nc3ccccc3[nH]2)cn1 (stereo not given) | 2.35
CCc1nnsc1C(=O)NC(CC(C)C)C(=O)OC (stereo not given) | 11.4
CCSc1cc(C(=O)N(C(C)C)C2CC2)ccn1 | 6.27
CC1(C)CN(C(CNS(N)(=O)=O)c2ccc(Cl)cc2)CCO1 (stereo not given) | 6.88
Cc1cc(N2CCN(C(=O)c3cn(C)c4ccccc34)CC2)nc(C)n1 | -1.96
CCn1nc2c(cc1=O)CN(Cc1cc(C)on1)CC2 | 0.341
O=C(NCC1(N2CCOCC2)CCSC1)Nc1cn[nH]c1 (stereo not given) | 9.37
CCN(CC)C(=O)CSc1ccc(C(F)(F)F)cn1 | 12.7
CN1CCN(S(=O)(=O)c2ncn(C)c2Cl)CC1 | 6.84
Cc1ccc(C(=O)NC2CCN(Cc3nc(CC(C)C)no3)CC2)s1 | 7.61
CC(C)C(NC(=O)Nc1ccc(F)cc1)C(=O)N(C)C (stereo not given) | -10.9
CCOc1cc(C)nc(N2CCN(C(C)c3nc(C)no3)CC2)n1 (stereo not given) | -1.67
CCCc1nn(C2CCN(C3CC3)C2=O)c(=O)o1 (stereo not given) | -13.7
Cc1nn(C)c(C)c1CCC(=O)N1CCc2sccc2C1 | 16.3

SMILES | cytotoxicity at 10 µM [%]
CC(c1nc(C(C)(C)C)no1)N1CCC(N2CCCC2)CC1 (stereo not given) | 3.63
CC(=O)N(C)c1nc(Cn2nnnc2C(C)C)cs1 | -2.01
Cc1cc(Cl)c(C)c(S(=O)(=O)N2CCN(Cc3ccccn3)CC2)c1Cl | -7.06
CCOc1ccccc1CSc1nnc(CC2CCS(=O)(=O)C2)n1C (stereo not given) | 10.7
O=C(Nc1cnc2n1CCCC2)C1CCNCC1 | 4.25
COCCN1CCC(c2nc3c([nH]2)CC(C)(C)CNC3=O)CC1 | -3.13
COCc1noc(CN2CC(=O)N(C)c3ccccc3C2=O)n1 | -6.3
CCc1nn(C)c(Cl)c1CN1CCCC(c2cc(O)nc(C)n2)C1 (stereo not given) | -2.37
CC1(C)CNC(=O)c2nc(-c3ccccc3)[nH]c2C1 | -7.28
CCC(C)N(Cc1cccnc1)C(=O)c1ccc(NS(=O)(=O)CC)cc1 (stereo not given) | 7.1
CCN1CCN(C[C@@H]2CN(Cc3cnc(C(C)C)nc3)C[C@@H]2CO)CC1 | -6.79
CCC(O)CN1CCN(C(=O)Cc2ccccc2Cl)CC1 (stereo not given) | -7.98
CN1CCCC1CNC(=O)CCCOc1ccc(I)cc1 (stereo not given) | -14
CCOCC(O)CN1CCN(C(=O)CC(C)(C)C)CC1 (stereo not given) | -5.95
CCC(CO)NCc1ccc(-c2ccc(F)c(Cl)c2)o1 (stereo not given) | 5.24
O=C(CCN1CCCCC1)Nc1c2c(cc3c1CCC3)CCC2 | 4.29
Cc1ccc(N2CC[C@H]3[C@@H]2CCC(=O)N3CCN2CCOCC2)nn1 | -3.18
CCN1CCO[C@@H]2CN(C(=O)c3cocn3)C[C@@H]2C1 | 0.933
Cn1cc(C[C@H]2[C@H](O)CCN2CC2CC2)cn1 | -0.516
CCO[C@@H]1CO[C@@]2(CCN(Cc3ccc4c(c3)OCO4)C2)C1 | 5.53
CN1CCOCC2(CCN(Cc3ccc[nH]3)CC2)C1 | 0.442
Cc1cc(CN2C[C@@H]3COC[C@]3(CN(C)C)C2)no1 | 4.81
